Assay [1] can be described thus: Inhibition of Influenza B virus (B/Perth/211/2001) recombinant neuraminidase E197 mutant expressed in Sf21 insect cells after 60 mins by MUNANA based assay. In a few lines: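 The enzyme source was virus grown in cell culture and solubilized in 1% CHAPS (final), then titrated to give similar fluorescence. Inhibitor (serial log10 dilutions in water, 0.01–10000 nM; one inhibitor 0.01–10000 μM) was added together with 100 μM MUNANA, with no preincubation. Fluorescence was read every minute for 60 min without stop solution. […] Duplicates.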

Assay [2] can be described thus: Inhibition of Influenza B virus (B/Perth/211/2001) recombinant neuraminidase E197 mutant expressed in Sf21 insect cells preincubated for 30 mins measured after 60 mins by MUNANA based assay. The gist of the method: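 Virus detergent extract (1% CHAPS final, titrated to similar fluorescence) was preincubated for 30 min with inhibitor (serial log10 dilutions in water, 0.01–10000 nM; one inhibitor 0.01–10000 μM). 100 μM MUNANA was then added and fluorescence read every minute for 60 min without stop solution. […] Duplicates.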

One may read the IC50 as the concentration that gives 50% inhibition. In general, Ki refers to the equilibrium dissociation constant of an inhibitor or competing ligand from its target.

Consider `O=C(O)C1(F)O[C@H]([C@H](O)[C@H](O)CO)[C@H](O)[C@@H](O)C1F` (some centres not stated), for which the half-maximal inhibitory concentration (IC50) in assay [1] amounted to 19400 nM.

`CCC(CC)[C@H](NC(C)=O)[C@@H]1[C@H](O)[C@@H](C(=O)O)C[C@H]1NC(=N)N` [PERAMIVIR ANHYDROUS]: the figures for the IC50 in assay [1] and in assay [2] were 75.2 nM and 41.5 nM, respectively. The inhibition constant Ki in assay [1] was found to be 8.3 nM; in assay [2], 8.2 nM.

As for `CCOC(=O)C1=C[C@@H](OC(CC)CC)[C@H](NC(C)=O)[C@@H](N)C1` [OSELTAMIVIR], in assay [1], the half-inhibitory concentration (IC50) was found to be 660 nM and the Ki was 84 nM.

For the origin of these results see ChEMBL document CHEMBL1250488, “Structural and functional basis of resistance to neuraminidase inhibitors of influenza B viruses” (J Med Chem, 2010).
